Our source for the Ki and Ka values is ChEMBL document CHEMBL1122806 (J Med Chem, 1984).

The target of experiment [1] is T1, Aminopeptidase N (Sus scrofa, UniProt P15145).
T1 sequence (P15145 whole entry): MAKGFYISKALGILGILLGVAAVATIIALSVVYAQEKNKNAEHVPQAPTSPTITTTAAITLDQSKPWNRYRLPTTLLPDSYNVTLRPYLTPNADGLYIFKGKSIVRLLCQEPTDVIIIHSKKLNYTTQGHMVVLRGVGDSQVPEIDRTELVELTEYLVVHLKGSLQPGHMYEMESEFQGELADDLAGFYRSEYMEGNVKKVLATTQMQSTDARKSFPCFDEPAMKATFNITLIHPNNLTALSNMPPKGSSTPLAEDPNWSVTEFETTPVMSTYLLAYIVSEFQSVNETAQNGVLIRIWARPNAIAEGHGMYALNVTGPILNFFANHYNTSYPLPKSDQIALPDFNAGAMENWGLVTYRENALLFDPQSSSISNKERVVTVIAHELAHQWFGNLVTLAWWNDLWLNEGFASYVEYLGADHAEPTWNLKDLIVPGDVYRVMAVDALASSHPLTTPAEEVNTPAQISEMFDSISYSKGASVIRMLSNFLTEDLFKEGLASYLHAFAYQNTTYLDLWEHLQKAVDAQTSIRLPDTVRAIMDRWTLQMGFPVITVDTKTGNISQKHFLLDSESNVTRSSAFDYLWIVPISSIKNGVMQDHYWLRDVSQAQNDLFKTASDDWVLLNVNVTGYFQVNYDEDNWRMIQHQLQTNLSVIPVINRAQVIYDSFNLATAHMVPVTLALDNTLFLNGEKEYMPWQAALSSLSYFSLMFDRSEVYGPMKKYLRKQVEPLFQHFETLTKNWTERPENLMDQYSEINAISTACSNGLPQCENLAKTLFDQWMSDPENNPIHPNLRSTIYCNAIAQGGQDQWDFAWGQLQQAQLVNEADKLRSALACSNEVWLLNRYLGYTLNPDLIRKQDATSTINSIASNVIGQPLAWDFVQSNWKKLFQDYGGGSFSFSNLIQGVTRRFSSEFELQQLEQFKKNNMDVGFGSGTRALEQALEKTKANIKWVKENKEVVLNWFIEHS
Nature of the experiment: Compound was evaluated for the inhibition of Aminopeptidase M (AP-M) and the inhibition constant was determined after preincubating the enzyme and inhibitor. The procedure, abridged: (§1)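 Initial rates came from reactions started by adding enzyme to substrate plus inhibitor. Final steady-state rates came after 15-20 min enzyme-inhibitor preincubation, with substrate added to start. Reaction velocities were analysed by Lineweaver-Burk plots.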

The target in experiment [2] is T1, Aminopeptidase N. The experiment is described as follows: Effect of inhibitor structure on the slow binding inhibition of aminopeptidase M was determined and the Ki was reported which is = k2/k1. The procedure, abridged: as §1
The target in experiment [3] is T1, Aminopeptidase N. Nature of the experiment: Effect of inhibitor structure on the slow binding inhibition of aminopeptidase M was determined and Ki* was reported which is obtained by the equation Ki[k4/(k3 + k4)]. The procedure, abridged: as §1
In experiment [4] the target is T1, Aminopeptidase N. Nature of the experiment: Compound was evaluated for the inhibition of Aminopeptidase M (AP-M) from porcine kidney and the inhibition constant was determined after preincubating the enzyme and inhibitor. The procedure, abridged: as §1
The target in experiment [5] is Cytosol aminopeptidase (Sus scrofa) (UniProt P28839). Nature of the experiment: Compound was evaluated for the inhibition of Leucine aminopeptidase from porcine kidney and the inhibition constant (Ka) was determined which is the apparent Km in the presence of tripeptide after preincubating the enzyme and inhibitor.
Sequence of Cytosol aminopeptidase (Sus scrofa) (P28839 whole entry, looked up): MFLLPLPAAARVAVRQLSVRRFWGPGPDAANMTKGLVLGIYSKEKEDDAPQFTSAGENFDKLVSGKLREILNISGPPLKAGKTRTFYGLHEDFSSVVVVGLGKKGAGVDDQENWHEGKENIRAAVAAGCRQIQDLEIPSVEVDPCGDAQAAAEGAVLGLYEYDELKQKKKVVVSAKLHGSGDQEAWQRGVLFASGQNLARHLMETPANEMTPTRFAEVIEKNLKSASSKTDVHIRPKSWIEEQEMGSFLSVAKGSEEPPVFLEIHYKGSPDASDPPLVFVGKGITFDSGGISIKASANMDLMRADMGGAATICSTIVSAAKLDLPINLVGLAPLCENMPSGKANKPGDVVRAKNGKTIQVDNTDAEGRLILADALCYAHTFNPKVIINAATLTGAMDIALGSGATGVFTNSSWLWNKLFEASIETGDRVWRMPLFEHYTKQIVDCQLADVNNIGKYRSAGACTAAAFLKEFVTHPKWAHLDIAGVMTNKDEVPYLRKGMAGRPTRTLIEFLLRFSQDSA
Experiment [6] has as its target T1, Aminopeptidase N. Nature of the experiment: Effect of inhibitor structure on the slow binding inhibition of Aminopeptidase M from porcine kidney was determined and the Ki was reported which is = k2/k1. The procedure, abridged:
as §1

Experiment [7] deals with T1, Aminopeptidase N. The experiment is described as follows: Effect of inhibitor structure on the slow binding inhibition of Aminopeptidase M from porcine kidney was determined and Ki was reported which is obtained by the equation Ki[k4/(k3 + k4)]. The procedure, abridged: as §1

pKi: −log10 of the molar value. Square brackets hold non-standard residues; d marks the D form. Peptide text beside a SMILES is read from it. Sta = CC(C)C[C@H](N)[C@@H](O)CC(=O)O

By pKi is commonly meant −log10 of the Ki, conventionally taken in molar units. Consider `CC(C)C[C@H](NC(=O)[C@@H](O)[C@H](N)CC(C)C)C(=O)O`, for which, in experiment [1], the pKi is 4.93.
On the same count and under the same terms, under `CC(C)C[C@@H](N)CC(=O)N[C@H](C(=O)N[C@H](C(=O)N[C@@H](CC(=O)O)C(=O)O)C(C)C)C(C)C` stands 4.60.
Regarding `CC(C)CC(N)C(O)C(=O)NC(C(=O)NC(CC(=O)O)C(=O)O)C(C)C` (stereo unspecified), the pKi in experiment [2] is 4.40; in experiment [3] it was 6.05; in experiment [1] it was 6.03.
As for `CC(C)CCNC(=O)[C@@H](NC(=O)[C@@H](NC(=O)C[C@H](O)[C@@H](N)CC(C)C)C(C)C)C(C)C`, the pKi in experiment [4] is 3.00.
Take `CC(C)C[C@H](N)[C@@H](O)CC(=O)N[C@H](C(=O)N[C@H](C(=O)N[C@@H](CC(=O)O)C(=O)O)C(C)C)C(C)C` (H-[Sta]VVD-OH): in experiment [5], the Ka was 0.0057.
Regarding `CC(C)CCNC(=O)[C@H](O)[C@@H](N)Cc1ccccc1`, the pKi in experiment [6] was 4.80; in experiment [4], 4.79; in experiment [7], 4.80.
Regarding `CC(C)CCNC(=O)[C@@H](NC(=O)[C@@H](NC(=O)[C@H](O)[C@@H](N)CC(C)C)C(C)C)C(C)C`, the pKi in experiment [1] is 6.74.
